{"source": "ChEMBL document CHEMBL1121378", "about": "“Lipophilic and hydrophilic esters of 4-acetyl-2-(2-hydroxyethyl)-5,6-bis(4-chlorophenyl)-2H-pyridazin-3-one as antihypertensive agents” (1980)", "key": {"Rattus norvegicus [1]": {"system": "Rattus norvegicus", "experiment": "Antihypertensive activity in spontaneously hypertensive rats was measured as average blood pressure at 14 mg/kg, p.o. after 24 hours of postdose-1; No significant lowering of blood pressure", "assay_type": "functional, organism-based", "set-up": "dose 14 mg/kg", "outline": "(§1)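 SHR model with two successive doses, designated dose 1 and dose 2. Group-average blood pressure in mmHg was recorded before dosing and at 4 h and 24 h after each dose. The route is oral unless marked intra-arterial or subcutaneous. A table footnote marks doses that gave no significant lowering at 4 or 24 h postdose.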"}, "Rattus norvegicus [2]": {"system": "Rattus norvegicus", "experiment": "Antihypertensive activity in spontaneously hypertensive rats was measured as average blood pressure at 14 mg/kg, p.o. after 4 hours of postdose-1; No significant lowering of blood pressure", "assay_type": "functional, organism-based", "set-up": "dose 14 mg/kg", "outline": "as §1"}, "Rattus norvegicus [3]": {"system": "Rattus norvegicus", "experiment": "Antihypertensive activity in spontaneously hypertensive rats was measured as average blood pressure at 100 mg/kg, p.o. after 24 hours of postdose-1; No significant lowering of blood pressure", "assay_type": "functional, organism-based", "set-up": "dose 100 mg/kg", "outline": "as §1"}, "Rattus norvegicus [4]": {"system": "Rattus norvegicus", "experiment": "Antihypertensive activity in spontaneously hypertensive rats was measured as average blood pressure at 100 mg/kg, po after 4 hours of postdose-1; No significant lowering of blood pressure", "assay_type": "functional, organism-based", "set-up": "dose 100 mg/kg", "outline": "as §1"}, "Rattus norvegicus [5]": {"system": "Rattus norvegicus", "experiment": "Antihypertensive activity in spontaneously hypertensive rats was measured as average blood pressure at 30 mg/kg, p.o. after 24 hours of postdose-1", "assay_type": "functional", "conditions": "route oral", "outline": "as §1"}, "Rattus norvegicus [6]": {"system": "Rattus norvegicus", "experiment": "Antihypertensive activity in spontaneously hypertensive rats was measured as average blood pressure at 30 mg/kg, po after 24 hours of postdose-2", "assay_type": "functional", "outline": "as §1"}, "Rattus norvegicus [7]": {"system": "Rattus norvegicus", "experiment": "Antihypertensive activity in spontaneously hypertensive rats was measured as average blood pressure at 30 mg/kg, p.o. after 4 hours of postdose-1", "assay_type": "functional", "conditions": "route oral", "outline": "as §1"}, "Rattus norvegicus [8]": {"system": "Rattus norvegicus", "experiment": "Antihypertensive activity in spontaneously hypertensive rats was measured as average blood pressure at 30 mg/kg, p.o. after 4 hours of postdose-2", "assay_type": "functional", "conditions": "route oral", "outline": "as §1"}, "Rattus norvegicus [9]": {"system": "Rattus norvegicus", "experiment": "Antihypertensive activity in spontaneously hypertensive rats was measured as average blood pressure at 30 mg/kg, po before predose", "assay_type": "functional", "outline": "as §1"}, "Rattus norvegicus [10]": {"system": "Rattus norvegicus", "experiment": "Antihypertensive activity in spontaneously hypertensive rats was measured as average blood pressure at 15 mg/kg, po after 24 hours of postdose-1; No significant lowering of blood pressure", "assay_type": "functional, organism-based", "set-up": "dose 15 mg/kg", "outline": "as §1"}, "Rattus norvegicus [11]": {"system": "Rattus norvegicus", "experiment": "Antihypertensive activity in spontaneously hypertensive rats was measured as average blood pressure at 15 mg/kg, p.o. after 4 hours of postdose-1; No significant lowering of blood pressure", "assay_type": "functional, organism-based", "set-up": "dose 15 mg/kg", "outline": "as §1"}, "Rattus norvegicus [12]": {"system": "Rattus norvegicus", "experiment": "Antihypertensive activity in spontaneously hypertensive rats was measured as average blood pressure at 15 mg/kg, ia after 24 hours of postdose-1", "assay_type": "functional", "conditions": "route intra-arterial", "outline": "as §1"}, "Rattus norvegicus [13]": {"system": "Rattus norvegicus", "experiment": "Antihypertensive activity in spontaneously hypertensive rats was measured as average blood pressure at 15 mg/kg, ia after 4 hours of postdose-1", "assay_type": "functional", "conditions": "route intra-arterial", "outline": "as §1"}, "Rattus norvegicus [14]": {"system": "Rattus norvegicus", "experiment": "Antihypertensive activity in spontaneously hypertensive rats was measured as average blood pressure at 15 mg/kg, sc after 24 hours of postdose-1", "assay_type": "functional", "conditions": "route subcutaneous", "outline": "as §1"}, "Rattus norvegicus [15]": {"system": "Rattus norvegicus", "experiment": "Antihypertensive activity in spontaneously hypertensive rats was measured as average blood pressure at 15 mg/kg, sc after 24 hours of postdose-2", "assay_type": "functional", "conditions": "route subcutaneous", "outline": "as §1"}, "Rattus norvegicus [16]": {"system": "Rattus norvegicus", "experiment": "Antihypertensive activity in spontaneously hypertensive rats was measured as average blood pressure at 15 mg/kg, sc after 4 hours of postdose-1", "assay_type": "functional", "conditions": "route subcutaneous", "outline": "as §1"}, "Rattus norvegicus [17]": {"system": "Rattus norvegicus", "experiment": "Antihypertensive activity in spontaneously hypertensive rats was measured as average blood pressure at 15 mg/kg, sc after 4 hours of postdose-2", "assay_type": "functional", "conditions": "route subcutaneous", "outline": "as §1"}, "Rattus norvegicus [18]": {"system": "Rattus norvegicus", "experiment": "Antihypertensive activity in spontaneously hypertensive rats was measured as average blood pressure at 15 mg/kg, sc before predose subcutaneous", "assay_type": "functional", "outline": "as §1"}, "Rattus norvegicus [19]": {"system": "Rattus norvegicus", "experiment": "Antihypertensive activity in spontaneously hypertensive rats was measured as average blood pressure at 15 mg/kg, ia after 4 hours of postdose-2", "assay_type": "functional", "conditions": "route intra-arterial", "outline": "as §1"}, "Rattus norvegicus [20]": {"system": "Rattus norvegicus", "experiment": "Antihypertensive activity in spontaneously hypertensive rats was measured as average blood pressure at 15 mg/kg, ia before predose intra arterial.", "assay_type": "functional, Artery", "outline": "as §1"}}}
{"smiles": "CC(=O)c1c(-c2ccc(Cl)cc2)c(-c2ccc(Cl)cc2)nn(CCOC(=O)C(N)C(C)C)c1=O", "note": "(stereo not drawn)", "values": [{"measurement": "BP", "setting": "Rattus norvegicus [1]", "value": "Not significant"}, {"measurement": "BP", "setting": "Rattus norvegicus [2]", "value": "Not significant"}]}
{"smiles": "CC(=O)c1c(-c2ccc(Cl)cc2)c(-c2ccc(Cl)cc2)nn(CCOC(=O)C(Cc2ccccc2)NC(=O)OCc2ccccc2)c1=O", "note": "(stereo not drawn)", "values": [{"measurement": "BP", "setting": "Rattus norvegicus [3]", "value": "Not significant"}, {"measurement": "BP", "setting": "Rattus norvegicus [4]", "value": "Not significant"}]}
{"smiles": "CC(=O)c1c(-c2ccc(Cl)cc2)c(-c2ccc(Cl)cc2)nn(CCOC(=O)CNC(=O)OCc2ccccc2)c1=O", "values": [{"measurement": "BP", "setting": "Rattus norvegicus [3]", "value": "Not significant"}, {"measurement": "BP", "setting": "Rattus norvegicus [4]", "value": "Not significant"}]}
{"smiles": "CC(=O)c1c(-c2ccc(Cl)cc2)c(-c2ccc(Cl)cc2)nn(CCOC(=O)C(C)(C)C)c1=O", "values": [{"measurement": "BP", "setting": "Rattus norvegicus [5]", "value": 202, "unit": "mmHg"}, {"measurement": "BP", "setting": "Rattus norvegicus [6]", "value": 205, "unit": "mmHg"}, {"measurement": "BP", "setting": "Rattus norvegicus [7]", "value": 200, "unit": "mmHg"}, {"measurement": "BP", "setting": "Rattus norvegicus [8]", "value": 158, "unit": "mmHg"}, {"measurement": "BP", "setting": "Rattus norvegicus [9]", "value": 205, "unit": "mmHg"}]}
{"smiles": "CC(=O)c1c(-c2ccc(Cl)cc2)c(-c2ccc(Cl)cc2)nn(CCOC(=O)CCNC(=O)OCc2ccccc2)c1=O", "values": [{"measurement": "BP", "setting": "Rattus norvegicus [3]", "value": "Not significant"}, {"measurement": "BP", "setting": "Rattus norvegicus [4]", "value": "Not significant"}]}
{"smiles": "CC(=O)c1c(-c2ccc(Cl)cc2)c(-c2ccc(Cl)cc2)nn(CCOC(=O)C(NC(=O)OCc2ccccc2)C(C)C)c1=O", "note": "(stereo not drawn)", "values": [{"measurement": "BP", "setting": "Rattus norvegicus [3]", "value": "Not significant"}, {"measurement": "BP", "setting": "Rattus norvegicus [4]", "value": "Not significant"}]}
{"smiles": "CCC(=O)OCCn1nc(-c2ccc(Cl)cc2)c(-c2ccc(Cl)cc2)c(C(C)=O)c1=O", "values": [{"measurement": "BP", "setting": "Rattus norvegicus [5]", "value": 136, "unit": "mmHg"}, {"measurement": "BP", "setting": "Rattus norvegicus [6]", "value": 168, "unit": "mmHg"}, {"measurement": "BP", "setting": "Rattus norvegicus [7]", "value": 133, "unit": "mmHg"}, {"measurement": "BP", "setting": "Rattus norvegicus [8]", "value": 129, "unit": "mmHg"}, {"measurement": "BP", "setting": "Rattus norvegicus [9]", "value": 181, "unit": "mmHg"}]}
{"smiles": "CC(=O)c1c(-c2ccc(Cl)cc2)c(-c2ccc(Cl)cc2)nn(CCOC(=O)C(NC(=O)OCc2ccccc2)C2(/N=C(/N)N[N+](=O)[O-])CCC2)c1=O", "note": "(stereo not drawn)", "values": [{"measurement": "BP", "setting": "Rattus norvegicus [3]", "value": "Not significant"}, {"measurement": "BP", "setting": "Rattus norvegicus [4]", "value": "Not significant"}]}
{"smiles": "CC(=O)c1c(-c2ccc(Cl)cc2)c(-c2ccc(Cl)cc2)nn(CCOC(=O)C(N)Cc2ccccc2)c1=O", "note": "(stereo not drawn)", "values": [{"measurement": "BP", "setting": "Rattus norvegicus [10]", "value": "Not significant"}, {"measurement": "BP", "setting": "Rattus norvegicus [11]", "value": "Not significant"}]}
{"smiles": "CCCCCCCCCCCCCCCCCC(=O)OCCn1nc(-c2ccc(Cl)cc2)c(-c2ccc(Cl)cc2)c(C(C)=O)c1=O", "values": [{"measurement": "BP", "setting": "Rattus norvegicus [5]", "value": 162, "unit": "mmHg"}, {"measurement": "BP", "setting": "Rattus norvegicus [6]", "value": 137, "unit": "mmHg"}, {"measurement": "BP", "setting": "Rattus norvegicus [7]", "value": 168, "unit": "mmHg"}, {"measurement": "BP", "setting": "Rattus norvegicus [8]", "value": 142, "unit": "mmHg"}, {"measurement": "BP", "setting": "Rattus norvegicus [9]", "value": 181, "unit": "mmHg"}]}
{"smiles": "CC(=O)c1c(-c2ccc(Cl)cc2)c(-c2ccc(Cl)cc2)nn(CCOC(=O)C(N)CCCCN)c1=O.Cl.Cl", "note": "(stereo not drawn)", "values": [{"measurement": "BP", "setting": "Rattus norvegicus [12]", "value": 159, "unit": "mmHg"}, {"measurement": "BP", "setting": "Rattus norvegicus [13]", "value": 183, "unit": "mmHg"}, {"measurement": "BP", "setting": "Rattus norvegicus [14]", "value": 171, "unit": "mmHg"}, {"measurement": "BP", "setting": "Rattus norvegicus [15]", "value": 185, "unit": "mmHg"}, {"measurement": "BP", "setting": "Rattus norvegicus [16]", "value": 169, "unit": "mmHg"}, {"measurement": "BP", "setting": "Rattus norvegicus [17]", "value": 166, "unit": "mmHg"}, {"measurement": "BP", "setting": "Rattus norvegicus [18]", "value": 181, "unit": "mmHg"}, {"measurement": "BP", "setting": "Rattus norvegicus [19]", "value": 171, "unit": "mmHg"}, {"measurement": "BP", "setting": "Rattus norvegicus [20]", "value": 199, "unit": "mmHg"}]}
